Source: ChEMBL document CHEMBL1125273, “Synthesis and biological evaluation of quinocarcin derivatives: thioalkyl-substituted quinones and hydroquinones” (J Med Chem, 1991)
Values after ≈ are worked out from the molar mass of the structure shown.

Assays:
[1] = Ratio of the ILS tested compound/quinocarcin was determined for day one in CD2F1 mice.; type: functional, Mus musculus
Method in brief: (§1)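 CD2F1 mice (5 per group) received 10^6 P388 cells ip. Drug was given ip on day 1 or on days 1–5. ILS was taken as (T/C − 1) × 100 from median survival times, and each compound's ILS was divided by the ILS of quinocarcin.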

[2] = Ratio of the ILS tested compound/quinocarcin was determined in CD2F1 mice on days 1-5.; type: functional, Mus musculus; method in brief: as §1
[3] = Antitumor activity in vivo in CD2F1 mice measured in terms of percent increase in lifespan calculated at a dose of 12.5 mg/kg intraperitoneally on day one.; type: functional; conditions: Mus musculus, ip, route intraperitoneal
Method in brief: (§2)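 P388 lymphocytic leukemia cells (1×10^6) were implanted ip into CD2F1 mice (about 22 g), five mice per group. Drug was given ip from the day after implantation, either once (day 1) or daily on days 1–5. ILS = (T/C − 1) × 100, where T and C are the median survival times of treated and control mice.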

HeLa = assay: In vitro concentration required to inhibit the growth of HeLa S3 cells by 50%; type: functional, cell-based; conditions: Homo sapiens
Method in brief: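 HeLa S3 cells (5 × 10⁴) seeded in Eagle's MEM with 10% FBS and 0.06 mg/mL kanamycin; graded drug concentrations, diluted in growth medium, added 24 h after seeding. Incubated 72 h at 37 °C, humidified 5% CO₂. Monolayers then washed, detached with 0.05% trypsin/0.02% EDTA and counted electronically; IC50 taken as concentration giving 50% growth inhibition.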

[4] = Antitumor activity in vivo in CD2F1 mice measured in terms of percent increase in lifespan calculated at a dose of 6.25 mg/kg intraperitoneally on days 1-5.; type: functional; conditions: Mus musculus, ip, route intraperitoneal; method in brief: as §2
[5] = Antitumor activity in vivo in CD2F1 mice measured in terms of percent increase in lifespan calculated at a dose of 50 mg/kg intraperitoneally on day one.; type: functional; conditions: Mus musculus, ip, route intraperitoneal; method in brief: as §2
[6] = Antitumor activity in vivo in CD2F1 mice measured in terms of percent increase in lifespan calculated at a dose of 50 mg/kg intraperitoneally on days 1-5.; type: functional; conditions: Mus musculus, ip, route intraperitoneal; method in brief: as §2
[7] = Antitumor activity in vivo in CD2F1 mice measured in terms of percent increase in lifespan calculated at a dose of 3.13 mg/kg intraperitoneally on days 1-5.; type: functional; conditions: Mus musculus, ip, route intraperitoneal; method in brief: as §2
[8] = Antitumor activity in vivo in CD2F1 mice measured in terms of percent increase in lifespan calculated at a dose of 6.25 mg/kg intraperitoneally on day one.; type: functional; conditions: Mus musculus, ip, route intraperitoneal; method in brief: as §2
Homo sapiens [9] = assay: Ratio of ILS tested compound/quinocarcin against human mammary carcinoma MX-1 cell line implanted subcutaneously in mice and the compound administered intravenously at a dose of 4.67 mg/kg on days 1-5.c means number of cured mice.; type: functional; conditions: route intravenous
Homo sapiens [10] = assay: Ratio of ILS tested compound/quinocarcin against human mammary carcinoma MX-1 cell line implanted subcutaneously in mice and the compound administered intravenously at a dose of 2.97 mg/kg on days 1-5.; type: functional; conditions: route intravenous
CCRF S-180 [11] = assay: Ratio of ILS tested compound/quinocarcin against murine sarcoma S-180 tumor cell line implanted subcutaneously in mice and the compound administered intravenously at a dose of 3.13 mg/kg on days 1-5.; type: functional, Mus musculus; conditions: route intravenous
[12] = Antitumor activity in vivo in CD2F1 mice measured in terms of percent increase in lifespan calculated at a dose of 1.56 mg/kg intraperitoneally on days 1-5.; type: functional; conditions: Mus musculus, ip, route intraperitoneal; method in brief: as §2
Homo sapiens [13] = assay: Ratio of ILS tested compound/quinocarcin against human mammary carcinoma MX-1 cell line implanted subcutaneously in mice and the compound administered intravenously at a dose of 4.41 mg/kg on days 1-5.; type: functional; conditions: route intravenous
Homo sapiens [14] = assay: Ratio of ILS tested compound/quinocarcin against human mammary carcinoma MX-1 cell line implanted subcutaneously in mice and the compound administered intravenously at a dose of 12.7 mg/kg on days 1-5.c means number of cured mice.; type: functional; conditions: route intravenous
CCRF S-180 [15] = assay: Ratio of ILS tested compound/quinocarcin against murine sarcoma S-180 tumor cell line implanted subcutaneously in mice and the compound administered intravenously at a dose of 6.25 mg/kg on days 1-5.; type: functional, Mus musculus; conditions: route intravenous
[16] = Antitumor activity in vivo in CD2F1 mice measured in terms of percent increase in lifespan calculated at a dose of 12.5 mg/kg intraperitoneally on days 1-5.; type: functional; conditions: Mus musculus, ip, route intraperitoneal; method in brief: as §2

| Compound | R [1] | R [2] | ILS at 12.5 mg/kg [3] [%] | IC50 (HeLa) [µg/mL] | ILS at 6.25 mg/kg [4] [%] | ILS at 6.25 mg/kg [8] [%] | further results |
| --- | --- | --- | --- | --- | --- | --- | --- |
| CCCSC1=C(SCCC)C(=O)C2=C(C[C@H]3[C@H]4[C@H](C(=O)O)C[C@@H](C5OC[C@@H]2N53)N4C)C1=O (some centres undefined) | 1.21 | 0.98 | 58 | 0.03 (≈ 0.0627 µM) | 86 | – | – |
| COc1c2c(c(OC)c(SC(C)C)c1SC(C)C)[C@H](CO)N1C(C#N)[C@@H]3C[C@@H](C(=O)O)[C@H]([C@@H]1C2)N3C (some centres undefined) | – | – | – | 0.17 (≈ 0.317 µM) | – | – | ILS at 50 mg/kg [5]: 7% |
| CSc1c(O)c2c(c(O)c1SC)[C@@H]1COC3[C@@H]4C[C@@H](C(=O)O)[C@H]([C@H](C2)N31)N4C (some centres undefined) | 1.51 | 0.57 | 65 | 0.13 (≈ 0.306 µM) | 59 | – | – |
| CCOC(=O)CSC1=C(SCC(=O)OCC)C(=O)C2=C(C[C@H]3[C@H]4[C@H](C(=O)O)C[C@@H](C(C#N)N3[C@H]2CO)N4C)C1=O (some centres undefined) | – | – | – | 9.96 (≈ 16.8 µM) | – | – | ILS at 50 mg/kg [6]: 30% |
| CCSC1=C(SCC)C(=O)C2=C(C[C@H]3[C@H]4[C@H](C(=O)O)C[C@@H](C5OC[C@@H]2N53)N4C)C1=O (some centres undefined) | 1.33 | 0.93 | – | 0.08 (≈ 0.178 µM) | – | 64 | ILS at 3.13 mg/kg [7]: 82% |
| CC(C)SC1=C(SC(C)C)C(=O)C2=C(C[C@H]3[C@H]4[C@H](C(=O)O)C[C@@H](C5OC[C@@H]2N53)N4C)C1=O (some centres undefined) | 1.57 | 1.11 | – | 0.0019 (≈ 0.00397 µM) | – | 69 | ILS at 3.13 mg/kg [7]: 98%; T/C (Homo sapiens [9]): 0; T/C (Homo sapiens [10]): 0.046; T/C (CCRF S-180 [11]): 0.73 |
| CCSc1c(O)c2c(c(O)c1OC)[C@H](CO)N1C(C#N)[C@@H]3C[C@@H](C(=O)O)[C@H]([C@@H]1C2)N3C (some centres undefined) | 0.65 | 0.79 | 28 | 1.18 (≈ 2.62 µM) | 58 | – | – |
| COC1=C(SC(C)C)C(=O)C2=C(C[C@H]3[C@H]4[C@H](C(=O)O)C[C@@H](C5OC[C@@H]2N53)N4C)C1=O (some centres undefined) | 1.25 | 0.63 | – | 2.37 (≈ 5.45 µM) | – | 30 | ILS at 1.56 mg/kg [12]: 51% |
| CSc1c(O)c2c(c(O)c1SC)[C@H](CO)N1C(C#N)[C@@H]3C[C@@H](C(=O)O)[C@H]([C@@H]1C2)N3C (some centres undefined) | 1.09 | 0.86 | – | 0.09 (≈ 0.199 µM) | – | 47 | T/C (Homo sapiens [13]): 0.067; ILS at 3.13 mg/kg [7]: 92%; T/C (Homo sapiens [14]): 0; T/C (CCRF S-180 [15]): 0.4 |
| CCSC1=C(SCC)C(=O)C2=C(C[C@H]3[C@H]4[C@H](C(=O)O)C[C@@H](C(C#N)N3[C@H]2CO)N4C)C1=O (some centres undefined) | 1.16 | 0.42 | 50 | 0.11 (≈ 0.23 µM) | 51 | – | – |
| COC1=C(SC(C)C)C(=O)C2=C(C[C@H]3[C@H]4[C@H](C(=O)O)C[C@@H](C(C#N)N3[C@H]2CO)N4C)C1=O (some centres undefined) | – | 1 | 17 | 0.56 (≈ 1.21 µM) | – | – | ILS at 12.5 mg/kg [16]: 75% |
| COC1=C(SC(C)C)C(=O)C2=C(C1=O)[C@H](CO)N1C(C#N)[C@@H]3C[C@@H](C(=O)O)[C@H]([C@@H]1C2)N3C (some centres undefined) | 0.58 | 0.68 | 21 | 1.12 (≈ 2.43 µM) | – | – | ILS at 12.5 mg/kg [16]: 51% |
